Results gathered from unrelated publications.
Lines come from different studies, so protocols differ.
DRD4: D(4) dopamine receptor (DRD4, Homo sapiens, UniProt P21917)
ABHD6: Monoacylglycerol lipase ABHD6 (ABHD6, Homo sapiens, UniProt Q9BV23)
HTR5A: 5-hydroxytryptamine receptor 5A (HTR5A, Homo sapiens, UniProt P47898)
PI4KA: Phosphatidylinositol 4-kinase alpha (PI4KA, Homo sapiens, UniProt P42356)

Compound | target | assay | conditions | inhibition [%]
CN1CC(Oc2cnc(C#N)cc2-c2ccn3nc(NC(=O)C4CC4)cc3c2)C1 | Tribbles homolog 2 (TRIB2, Homo sapiens, UniProt Q92519) | enzyme activity, inhibitor | 1 µM | 9
N#Cc1cc(Cn2c(N3CCCC3)nc3ccccc32)ccc1F | DRD4 | ligand displacement | 10 µM | -0.93
O=C(Oc1nsnc1N1CCC(c2ccccc2)CC1)N1CCCCC1 | ABHD6 | enzyme activity, inhibitor, fluorescence | 1 µM, lysate | 41
CN(C)C1CCN(CC#Cc2nn(C3CCCC3)c3nc(NCc4ccccc4)ncc23)C1 (stereo not shown) | Protein kinase C iota type (PRKCI, Homo sapiens, UniProt P41743) | enzyme activity, inhibitor, FRET | 1 µM | 5
O=C(Oc1nsnc1N1CCC(Cc2ccccc2)CC1)N1CCCCC1 | ABHD6 | enzyme activity, inhibitor, fluorescence | 1 µM, lysate | 15
COc1cc2c3c(c1OC)-c1cc4c(cc1CC3N(CC1CC1)CC2c1ccccc1)OCO4 (stereo not shown) | HTR5A | ligand displacement, radioligand | 10 µM | -18.2
O=C(CSc1nc2nccnc2c(=O)n1CCc1ccccc1)Nc1ccccc1 | PI4KA | enzyme activity, inhibitor | 10 µM | < 20
Cn1cnc(Br)c1C1=CN(c2ncnc3[nH]cnc23)CCS1 | Mitogen-activated protein kinase kinase kinase 19 (MAP3K19, Homo sapiens, UniProt Q56UN5) | enzyme activity, inhibitor, radiometric | 50 nM | 29.5
CCN(CC)c1ccc(C2Nc3ccc(C(=O)c4ccccc4)cc3NC3=C2C(=O)CC(C)(C)C3)cc1 (stereo not shown) | HTR5A | ligand displacement, radioligand | 10 µM | 85
CS(=O)(=O)Nc1cccc(-c2csc(NC(=O)CSc3nc4nccnc4c(=O)n3CCc3ccccc3)n2)c1 | PI4KA | enzyme activity, inhibitor | 10 µM | 5
O=C(Nc1ccc(S(=O)(=O)N2CCC(Cl)CC2)cc1)c1ccc([N+](=O)[O-])o1 | DRD4 | ligand displacement, radioligand | 10 µM | 1
O=C(CSc1nc2nccnc2c(=O)n1CCc1ccccc1)Nc1nccs1 | PI4KA | enzyme activity, inhibitor | 10 µM | -5
CCCNc1nc2ccccc2n1Cc1ccc(Cl)cc1 | DRD4 | ligand displacement | 10 µM | 2.14
